Screening data (PubChem)
Shown is part of a subset that was picked to be rich in hits.
Redox H2O2 prof – compounds producing H2O2 with reducing agent – biochemical, NIH compound library profiling, artefact control for MLSCN library redox annotation, primary screen; DTT-dependent redox cycling H2O2, phenol red/HRP absorbance; 100% = 100 µM peroxide control, 0% = buffer; activation, % at 10 µM; 0.03% of 200,000 active; AID 878, 2007;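 active = activation of at least 50% relative to the plate's high and low controls in the primary single-dose screen; inactive = activation below 50%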;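 note: compound incubated with DTT at 0.8 mM final as the reducing agent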
T cruzi inh – inhibitors of intracellular T. cruzi growth, primary screen, luminescence, NIH3T3 host cells. T. cruzi beta-gal in NIH3T3, 90 h. inhibition, % (no concentration beside the values). 1.4% of 300,000 active;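 active = mean inhibition across valid replicates above about 55%, limit read from the data; inconclusive = mean below that limit but half or more replicates reach it; inactive = mean below it, under half of replicates reach it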;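 note: signal also drops with host cell toxicity which is not excluded here; higher percent means less beta-gal luminescence so fewer parasites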
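Assay system: NIH/3T3 fibroblasts plus reporter T. cruzi. Amount: NIH/3T3 cells, 5,000 per well. Buffer or medium: DMEM, 2% fetal bovine serum. Doses: compound pinned at 50 nL/well, DMSO. Schedule: ≥90 h infection period, 3 h prior cell attachment. Signal: luminescent β-galactosidase signal after 60 min lysis. Read-out: parasite load inhibition, %.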
Lipid droplet – inhibitors of hepatocyte lipid droplet formation, primary screen, imaging, high-throughput imaging, BODIPY stain; inhibition, % at 6.5 µM; AID 1656, 2009; AML12 mouse hepatocytes, oleate lipid droplets; 0.4% of 240,000 active;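 active = lipid droplet intensity inhibited by at least 50%, with more than 500 cells counted; inconclusive = wells with under 300 cells, treated as cytotoxic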
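Test system: AML12 mouse liver cells; schedule: overnight exposure; technique: high-content imaging of BODIPY-stained droplets and DAPI nuclei; read-out: % inhibition of corrected integrated BODIPY droplet signal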
MPTP block – mitochondrial permeability transition pore inhibitors, primary screen, biochemical, isolated mouse mitochondria, absorbance | 1.4% of 360,000 active | Ca2+ swelling absorbance, 30 min | inhibition, % at 10 µM | AID 602449, 2012;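 active = inhibition of 50% or more, scaled per plate between neutral and stimulator controls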
L major viab – Leishmania major promastigote growth inhibition, primary screen; AID 1063, 2008; Leishmania major promastigotes, resazurin fluorescence viability; 9% of 200,000 active; inhibition, % at 10 µM; in the data active = inhibition above about 50%;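 note: promastigotes grown with compound for 44 hours at 28 °C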
A number is an active result; - = inactive; ? = inconclusive; . = no result given.

SMILES	Redox H2O2 prof	T cruzi inh	Lipid droplet	MPTP block	L major viab
O=C(c1cn(-c2ccccc2)nc1-c1ccc(F)cc1)N1CCOCC1	-	-	.	-	-
C/C(=N\OCC(=O)OC(C)C(=O)Nc1ccc(C)c(S(=O)(=O)N2CCOCC2)c1)c1ccc2c(c1)OCO2 (configuration not stated)	.	.	.	-	.
COc1ccc(/C=C/c2nc3cc(-c4ccccc4)ccc3o2)cc1O	-	-	-	-	87
Cc1ccc(SCCN2CCN(Cc3ccccc3)CC2)cc1	.	72.5	-	-	.
Oc1c(N=NC(=S)Nc2ccccc2F)c2ccccc2n1Cc1ccc(F)cc1	-	66.5	-	-	90.7
CCn1c(/N=C/c2ccccc2O)nc2ccccc21	.	-	-	-	.
Cc1ccc(C(=O)NCC(c2ccc(F)cc2)N2CCOCC2)s1 (configuration not stated)	.	.	.	-	.
Cc1cc(C(=O)COc2ccccc2Cl)c(C)n1-c1ccc2c(c1)OCO2	-	-	-	-	-
COc1ccc(NC(=O)CSc2nnnn2C)c([N+](=O)[O-])c1	-	-	-	-	-
CC1CC(C)CN(C(=O)/C(=C\c2ccccc2)c2ccccc2)C1 (configuration not stated)	-	-	-	-	96
COc1ccc(-n2cc(CNCCCN3CCCC3=O)c(-c3ccccc3Cl)n2)cc1	-	-	-	-	-
Cc1ccn2cc(-c3ccc(NS(=O)(=O)c4ccccc4)cc3)nc2c1	-	-	-	-	92
Cc1ccc(-c2cc(C(=O)N/N=C/c3c(C)nn(-c4ccccc4)c3C)[nH]n2)cc1	-	-	?	-	71
O=C(Nc1ccccc1)C1=C(O)CC(c2ccc(Cl)cc2)N2CCN=C12 (configuration not stated)	-	-	-	-	92
c1cncc(N=c2scc(-c3cccc4ccccc34)n2CCCn2ccnc2)c1	-	-	-	-	80
c1ccc(C(c2nnnn2Cc2ccco2)N2CCN(c3nc4ccccc4s3)CC2)cc1 (configuration not stated)	-	-	-	-	98
CC(C)CN1CCC(=O)N(CCO)CC1	.	-	-	-	.
COc1ccc(NC(=S)N(CCCN2CCOCC2)Cc2cn(C)c3ccccc23)cc1	-	-	-	-	-
O=C(O)Cn1nnc(-c2ccc(OCc3ccccc3)cc2)n1	.	-	.	-	.
O=C(Nc1ccc(N2CCCCC2)cc1)c1ccc([N+](=O)[O-])o1	.	-	-	-	.
COc1ccc(Nc2ncnc3scc(-c4ccc(OC)cc4)c23)cc1	-	-	-	-	87.8
Cc1nnc2sc(SCC(=O)Nc3cccc(Cl)c3)nn2c1=O	-	-	-	-	-
Cc1ccccc1C(=O)NNc1ccc([N+](=O)[O-])cc1	-	-	-	-	-
COc1cc(CNC(C)(C)CO)cc(Br)c1OCc1ccccc1	-	-	-	-	80
O=C1NC(c2cccc([N+](=O)[O-])c2)Oc2ccccc21 (configuration not stated)	-	-	-	-	-
SMILES	Redox H2O2 prof	T cruzi inh	Lipid droplet	MPTP block	L major viab
O=c1c2ccccc2nc(SCc2ccccc2)n1Cc1ccco1	-	-	.	-	-
COc1ccc(C2CC(c3cccs3)=NN2C(=O)CSc2nc(=O)n3ccc(C)cc3n2)cc1 (configuration not stated)	.	-	.	-	.
COc1ccc(C(CNC(=O)c2ccc(Br)o2)N2CCN(C)CC2)cc1 (configuration not stated)	.	-	.	-	.
CC(=O)Nc1ccc(Nc2ncnc3c2cnn3-c2cccc(C)c2)cc1	-	-	-	-	75
c1ccc(CN2CCN(c3nc(-c4ccccn4)nc4ccccc34)CC2)cc1	-	-	.	-	100
CCCN1CCN(C(=O)CCCn2c(C)c3cnn(-c4ccccc4)c(=O)c3c2C)CC1	-	-	.	-	85
OCc1cn(-c2ccccc2)nc1-c1ccc(-c2nn(-c3ccccc3)cc2CO)cc1	-	-	.	-	-
CNc1ncnc(Sc2ccc(Cl)cc2)c1[N+](=O)[O-]	.	66	-	-	.
Cc1ccccc1C(=O)Nc1cc(S(=O)(=O)N2CCCCC2)ccc1N1CCN(C)CC1	-	-	-	-	-
Nc1nnc(-c2cc3c(ccc4ccccc43)oc2=O)s1	-	.	-	.	81
CCCCN1C(=O)C2(NNc3ccccc3O2)c2ccccc21 (configuration not stated)	-	-	-	-	96
Cc1ccc(C(=O)NC(=C(Cl)Cl)S(=O)(=O)c2ccc(C)cc2)cc1	-	-	-	-	62
CC(C)C(Nc1ncnc2c1oc1ccccc12)C(=O)O (configuration not stated)	-	76.9	-	-	-
COc1c(C)cc(Br)cc1C(=O)Nc1ccc(Cc2ccncc2)cc1	-	60.5	-	-	96.5
COCc1cc(S(=O)c2ccc(Cl)cc2)nc(C)n1 (configuration not stated)	-	61	-	-	99
CCOC(=O)c1c(C)n(CC(O)CN(C)C)c2cc(Br)c(OC)cc12 (configuration not stated)	-	79.2	-	-	-
CC1CN(CCCCOc2ccc3ccccc3c2)CC(C)O1 (configuration not stated)	-	-	-	-	90.2
CCC(=O)Nc1sc2c(c1C#N)CCC2	-	-	-	-	-
Nc1c(S(=O)(=O)c2cccc(Cl)c2)c2nc3ccccc3nc2n1/N=C/c1ccc(O)c(O)c1	-	62	.	.	100
O=C(C1CCN(C2CCN(CC3CC=CCC3)CC2)CC1)N1CCOCC1 (configuration not stated)	-	-	-	-	76
CNC(=S)N(Cc1ccc(OC)cc1)Cc1cc2cccc(C)c2[nH]c1=O	-	-	-	-	57.0
O=C(Nc1ccc(Cl)cc1)N1CCCN(Cc2ccccc2F)C1	-	-	.	-	56.6
Cc1cc(NC(=O)CSCC(=O)OCc2nnc(-c3ccc(F)cc3)o2)no1	.	.	.	-	.
COC(=O)c1ccc(OCCCCN2CC(C)OC(C)C2)cc1 (configuration not stated)	-	-	-	-	95.6
Cc1noc(C)c1COc1ccccc1C(=O)NCCOc1ccccc1	.	.	.	-	.
Fc1ccccc1-c1nnc2ccc3ccccc3n12	.	-	-	-	.
